Data taken from ChEMBL document CHEMBL3865799, “Synthesis of a series of novel dihydroartemisinin monomers and dimers containing chalcone as a linker and their anticancer activity” (Eur J Med Chem, 2016).

What was measured:
Vero [1] = assay: Selectivity index, ratio of IC50 for African green monkey Vero cells to IC50 for human MIAPaCa2 cells; format: functional
Procedure, shortened: (§1)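 Suspension cells were seeded at 1.5 × 10^4 per well and adherent lines at 70–75% confluence, then exposed to a range of concentrations. MTT was added 3 h before the end, formazan dissolved in DMSO, and OD read at 570 nm (reference 620 nm). Growth inhibition was taken relative to untreated cells. IC50 came from the MTT data; SI = IC50 in Vero cells / IC50 in the tumour line.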

[2] = Cytotoxicity against human LS180 cells assessed as cell growth inhibition at 50 uM after 48 hrs by MTT assay; format: functional; conditions: LS180, 48 h, read-out: GI
Procedure, shortened: (§2)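 Adherent lines at 70–75% confluence, grown at 37 °C in 5% CO2 with 10% FCS. Exposed 48 h to compound in DMSO (vehicle <0.2% v/v). MTT dye added 3 h before termination; formazan dissolved in DMSO, OD 570 nm with 620 nm reference. Growth inhibition expressed as % of untreated; IC50 taken from the dose series.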

[3] = Cytotoxicity against human PC3 cells assessed as cell growth inhibition at 30 uM after 48 hrs by MTT assay; format: functional; conditions: PC-3, 48 h, read-out: GI; procedure, shortened: as §2
Vero [4] = assay: Selectivity index, ratio of IC50 for African green monkey Vero cells to IC50 for human PC3 cells; format: functional; procedure, shortened: as §1
[5] = Aqueous solubility of the compound at pH 7; format: physicochemical
[6] = Cytotoxicity against human LS180 cells assessed as cell growth inhibition after 48 hrs by MTT assay; format: functional, cell-based; conditions: LS180, 48 h; procedure, shortened: as §2
[7] = Cytotoxicity against human HepG2 cells assessed as cell growth inhibition after 48 hrs by MTT assay; format: functional, cell-based; conditions: HepG2, 48 h; procedure, shortened: as §2
Vero [8] = assay: Selectivity index, ratio of IC50 for African green monkey Vero cells to IC50 for human HL60 cells; format: functional; procedure, shortened: as §1
[9] = Cytotoxicity against human PC3 cells assessed as cell growth inhibition at 10 uM after 48 hrs by MTT assay; format: functional; conditions: PC-3, 48 h, read-out: GI; procedure, shortened: as §2
[10] = Cytotoxicity against human MIAPaCa2 cells assessed as cell growth inhibition at 30 uM after 48 hrs by MTT assay; format: functional; conditions: MIA PaCa-2, 48 h, read-out: GI; procedure, shortened: as §2
[11] = Cytotoxicity against human MIAPaCa2 cells assessed as cell growth inhibition after 48 hrs by MTT assay; format: functional, cell-based; conditions: MIA PaCa-2, 48 h; procedure, shortened: as §2
[12] = Cytotoxicity against human LS180 cells assessed as cell growth inhibition at 0.5 uM after 48 hrs by MTT assay; format: functional; conditions: LS180, 48 h, read-out: GI; procedure, shortened: as §2
[13] = Cytotoxicity against human HepG2 cells assessed as cell growth inhibition at 30 uM after 48 hrs by MTT assay; format: functional; conditions: HepG2, 48 h, read-out: GI; procedure, shortened: as §2
[14] = Cytotoxicity against human PC3 cells assessed as cell growth inhibition at 50 uM after 48 hrs by MTT assay; format: functional; conditions: PC-3, 48 h, read-out: GI; procedure, shortened: as §2
[15] = Cytotoxicity against human LS180 cells assessed as cell growth inhibition at 30 uM after 48 hrs by MTT assay; format: functional; conditions: LS180, 48 h, read-out: GI; procedure, shortened: as §2
[16] = Cytotoxicity against human HepG2 cells assessed as cell growth inhibition at 0.5 uM after 48 hrs by MTT assay; format: functional; conditions: HepG2, 48 h, read-out: GI; procedure, shortened: as §2
[17] = Cytotoxicity against human MIAPaCa2 cells assessed as cell growth inhibition at 1 uM after 48 hrs by MTT assay; format: functional; conditions: MIA PaCa-2, 48 h, read-out: GI; procedure, shortened: as §2
[18] = Cytotoxicity against human LS180 cells assessed as cell growth inhibition at 1 uM after 48 hrs by MTT assay; format: functional; conditions: LS180, 48 h, read-out: GI; procedure, shortened: as §2
[19] = Cytotoxicity against human HepG2 cells assessed as cell growth inhibition at 10 uM after 48 hrs by MTT assay; format: functional; conditions: HepG2, 48 h, read-out: GI; procedure, shortened: as §2
[20] = Cytotoxicity against human HepG2 cells assessed as cell growth inhibition at 50 uM after 48 hrs by MTT assay; format: functional; conditions: HepG2, 48 h, read-out: GI; procedure, shortened: as §2
[21] = Cytotoxicity against human HL60 cells assessed as cell growth inhibition at 50 uM after 48 hrs by MTT assay; format: functional; conditions: HL-60, 48 h, read-out: GI
Procedure, shortened: (§3)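 HL-60 suspension cells, 1.5 × 10^4 per well, grown at 37 °C in 5% CO2 with 10% FCS. Treated 48 h with compound in DMSO (vehicle <0.2% v/v). MTT added 3 h before the end. Formazan dissolved in DMSO and read at 570 nm (reference 620 nm). % growth inhibition computed against untreated cells; IC50 taken from the concentration series.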

[22] = Cytotoxicity against human MIAPaCa2 cells assessed as cell growth inhibition at 50 uM after 48 hrs by MTT assay; format: functional; conditions: MIA PaCa-2, 48 h, read-out: GI; procedure, shortened: as §2
[23] = Cytotoxicity against human HL60 cells assessed as cell growth inhibition at 0.5 uM after 48 hrs by MTT assay; format: functional; conditions: HL-60, 48 h, read-out: GI; procedure, shortened: as §3
[24] = Cytotoxicity against human PC3 cells assessed as cell growth inhibition after 48 hrs by MTT assay; format: functional, cell-based; conditions: PC-3, 48 h
Procedure, shortened: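 Exposed 48 h to compound in DMSO (vehicle <0.2% v/v). MTT dye added 3 h before termination; formazan dissolved in DMSO, OD 570 nm with 620 nm reference. Growth inhibition expressed as % of untreated; IC50 taken from the dose series.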

[25] = Cytotoxicity against human HL60 cells assessed as cell growth inhibition after 48 hrs by MTT assay; format: functional, cell-based; conditions: HL-60, 48 h; procedure, shortened: as §3
[26] = Cytotoxicity against human LS180 cells assessed as cell growth inhibition at 10 uM after 48 hrs by MTT assay; format: functional; conditions: LS180, 48 h, read-out: GI; procedure, shortened: as §2
[27] = Cytotoxicity against human MIAPaCa2 cells assessed as cell growth inhibition at 0.5 uM after 48 hrs by MTT assay; format: functional; conditions: MIA PaCa-2, 48 h, read-out: GI; procedure, shortened: as §2
[28] = Selectivity index, ratio of IC50 for African green monkey Vero cells to IC50 for human LS180 cells; format: functional; procedure, shortened: as §1
[29] = Lipophilicity, log P of the compound; format: physicochemical; conditions: octanol/water
[30] = Cytotoxicity against human HepG2 cells assessed as cell growth inhibition at 1 uM after 48 hrs by MTT assay; format: functional; conditions: HepG2, 48 h, read-out: GI; procedure, shortened: as §2
HepG2 = assay: Selectivity index, ratio of IC50 for African green monkey Vero cells to IC50 for human HepG2 cells; format: functional; procedure, shortened: as §1
[31] = Cytotoxicity against human HL60 cells assessed as cell growth inhibition at 10 uM after 48 hrs by MTT assay; format: functional; conditions: HL-60, 48 h, read-out: GI; procedure, shortened: as §3
[32] = Cytotoxicity against human HL60 cells assessed as cell growth inhibition at 30 uM after 48 hrs by MTT assay; format: functional; conditions: HL-60, 48 h, read-out: GI; procedure, shortened: as §3
[33] = Cytotoxicity against human PC3 cells assessed as cell growth inhibition at 1 uM after 48 hrs by MTT assay; format: functional; conditions: PC-3, 48 h, read-out: GI; procedure, shortened: as §2
[34] = Cytotoxicity against human HL60 cells assessed as cell growth inhibition at 1 uM after 48 hrs by MTT assay; format: functional; conditions: HL-60, 48 h, read-out: GI; procedure, shortened: as §3
[35] = Cytotoxicity against human PC3 cells assessed as cell growth inhibition at 0.5 uM after 48 hrs by MTT assay; format: functional; conditions: PC-3, 48 h, read-out: GI; procedure, shortened: as §2
[36] = Cytotoxicity against human MIAPaCa2 cells assessed as cell growth inhibition at 10 uM after 48 hrs by MTT assay; format: functional; conditions: MIA PaCa-2, 48 h, read-out: GI; procedure, shortened: as §2

SMILES: COc1cc(/C=C/C(=O)c2ccc(OCCO[C@H]3O[C@@H]4O[C@@]5(C)CC[C@H]6[C@H](C)CC[C@@H]([C@H]3C)[C@@]46OO5)cc2)cc(OC)c1OCCO[C@H]1O[C@@H]2O[C@@]3(C)CC[C@H]4[C@H](C)CC[C@@H]([C@H]1C)[C@@]24OO3
- Ratio IC50 (Vero [1]): 100
- inhibition of growth at 50 µM [2]: 70.1%
- inhibition of growth at 30 µM [3]: 57.6%
- Ratio IC50 (Vero [4]): 210
- solubility [5]: < 10 µg/mL
- IC50 [6]: 16 µM
- IC50 [7]: 4 µM
- Ratio IC50 (Vero [8]): 88
- inhibition of growth at 10 µM [9]: 50.2%
- inhibition of growth at 30 µM [10]: 37.4 to 40.1%
- IC50 [11]: > 50 µM
- inhibition of growth at 0.5 µM [12]: 15.3%
- inhibition of growth at 30 µM [13]: 32.9%
- inhibition of growth at 50 µM [14]: 57.9%
- inhibition of growth at 30 µM [15]: 58.1%
- inhibition of growth at 0.5 µM [16]: 38.8%
- inhibition of growth at 1 µM [17]: 38.1%
- inhibition of growth at 1 µM [18]: 27.6%
- inhibition of growth at 10 µM [19]: 59.1%
- inhibition of growth at 50 µM [20]: 33.8 to 58.1%
- inhibition of growth at 50 µM [21]: 86.1%
- inhibition of growth at 50 µM [22]: 48.1%
- inhibition of growth at 0.5 µM [23]: 77.2%
- IC50 [24]: 10 µM
- IC50 [25]: 0.3 µM
- inhibition of growth at 10 µM [26]: 44.6%
- inhibition of growth at 0.5 µM [27]: 37.3%
- Ratio IC50 [28]: 162
- logP [29]: 5.34 to 7.45
- inhibition of growth at 1 µM [30]: 41.5%
- Ratio IC50 (HepG2): 210
- inhibition of growth at 10 µM [31]: 84.6%
- inhibition of growth at 30 µM [32]: 85.4%
- inhibition of growth at 1 µM [33]: 45.9%
- inhibition of growth at 1 µM [34]: 83.9%
- inhibition of growth at 0.5 µM [35]: 34.5%
- inhibition of growth at 10 µM [36]: 38.7%
